This passage reports cytotoxicity results from ChEMBL document CHEMBL4513216, “Probing the Open Global Health Chemical Diversity Library for Multistage-Active Starting Points for Next-Generation Antimalarials” (ACS Infect Dis, 2020).

The data set can be described thus: Toxicity liver stage against HepG2, at 10uM. The data set is classed as cell-based. Also noted: test concentration 10 uM, cell line HepG2-A16-CD81EGFP. Conditions: human, HepG2-A16-CD81EGFP cells; read-out: INHIBITION
The gist of the method: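 Uninfected HepG2-A16-CD81EGFP cells, 3 × 10^3 per well, 1536-well, plated on prespotted compound at 10 μM final, parasite-free screening media added to match infected plates; puromycin 10 μM positive, DMSO 0.5% negative; run in parallel with 48 h PbLuc assay at 37 °C, 5% CO2; viability by CellTiter-Glo luminescence, normalized to controls.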

Turning to `Cc1ccnc(NC(=O)C2CCN(CCCn3ccnc3C)CC2)c1`, the cytotoxicity at 10 µM was -58.2%.

Turning to `Cc1cnc(CN2CCCC(c3cc(C(F)(F)F)[nH]n3)C2)cn1` (stereo unspecified), the cytotoxicity at 10 µM is -0.168%. For `O=C(N[C@@H]1CCN(Cc2cc3ccccc3s2)C[C@H]1O)c1cccnc1` the value was -7.57%. The result for `CCOCCC(=O)NCc1ccnc(NC2CC2)c1` reads 0.545%; that for `COc1ccc(OC)c(CNc2c(O)c(=O)c2=O)c1`, 7.08%; that for `O=C1CCN(C(=O)C2(c3ccc(F)cc3)CCOCC2)CCN1`, -4.97%. Take `Cc1cc(NC(=O)NC(C)(C)c2nc(C)c(C)s2)no1`: the cytotoxicity at 10 µM was -1.95%. With `NCCCC(=O)NCC1(O)CCCN(c2ccnc3cccnc23)C1` (stereo unspecified), the cytotoxicity at 10 µM came out at 3.71%.

For the compound `CC1CCCCN1C1CN(C(=O)c2sccc2S(N)(=O)=O)C1` (stereo unspecified), the cytotoxicity at 10 µM was -1.45%.

Regarding `Fc1cnc(N2CCC3(CC2)CN(Cc2cccs2)CCO3)nc1`, the cytotoxicity at 10 µM was 12.4%. Take `Cc1nnc2n1CCN(C(C(N)=O)c1ccc(F)cc1)C2` (stereo unspecified): the cytotoxicity at 10 µM is -13.5%. Take `CCS(=O)(=O)N1CCC2(CC1)CN(Cc1ccccn1)C(=O)CO2`: the cytotoxicity at 10 µM was found to be 3.01%. For `CCC[C@H]1CN(Cc2ccc3c(c2)OCCO3)C[C@@H]1NC(=O)COC` the value was -4.19%; for `CCC(C(=O)NC1(COC)CCCC1)n1cccn1` (stereo unspecified), -3.41%. The result for `CCCC(=O)N1CCC2(CC1)OCCO2` reads 5.22%. The result for `Cc1cn2c(n1)CCC(NC(=O)c1cc(C3CC3)[nH]n1)C2` (stereo unspecified) reads -16.9%; that for `c1coc(-c2noc(CN3CCCC(Cn4cncn4)C3)n2)c1` (stereo unspecified), -7.23%.

Turning to `O=C(NCc1cccc(N2CC=CC2)c1)NCC(F)(F)F`, the cytotoxicity at 10 µM was found to be 8.89%. For `Fc1cccc(-n2ccc(CN3CCCC3Cn3cncn3)n2)c1` (stereo unspecified) the value was -9.43%. With `O=C(Nc1cnccn1)[C@@H]1CC[C@@H]2[C@@H](CCN2Cc2nccs2)O1`, the cytotoxicity at 10 µM was -136%. As for `CC(C)N(C)C(=O)c1ccc(CNc2cncc(Cl)n2)cc1`, the cytotoxicity at 10 µM was 2.87%.

Regarding `Fc1cccc(-n2ccc(CN3CCCC3Cn3cccn3)n2)c1` (stereo unspecified), the cytotoxicity at 10 µM was -13.1%.

As to `Cc1ccc(NC2CCN(C(=O)c3cc4c(s3)CCC4)CC2)nn1`, the cytotoxicity at 10 µM was -3.48%. The result for `Cc1ccc(-c2cc(N)c(=O)n(CC(=O)NCC3CC3)n2)s1` reads 10.3%; that for `N#Cc1c[nH]c(C(=O)N(Cc2ccc(O)cc2)CC2CC2)c1`, 11.5%; that for `c1cc(NCc2ccncc2)nc(C2CCCNC2)c1` (stereo unspecified), -1.83%.

`CC(C)(C)NC(=O)CNC(=O)CCc1ccccc1Br`: the cytotoxicity at 10 µM was 3.09%. As for `Cc1noc(C)c1CN1C(=O)[C@@H]2CC[C@H]1CN(Cc1ncc[nH]1)C2`, the cytotoxicity at 10 µM is 5.85%. As for `COc1ccccc1N1CCN(C(=O)Cn2nccc2C)CC1(C)C`, the cytotoxicity at 10 µM came to 11.8%. For the compound `Cc1n[nH]cc1CNCC1(c2ccccc2Cl)CCOCC1`, the cytotoxicity at 10 µM is 8.16%. As for `O=C(c1ccco1)N1C[C@H]2CCCN(Cc3ccncc3)[C@H]2C1`, the cytotoxicity at 10 µM was 0.361%. Consider `Cc1cc(C)c2c(c1)C(NC(=O)CSc1nnc[nH]1)CCO2` (stereo unspecified), for which the cytotoxicity at 10 µM was -3.91%. For `Cc1nc(C2(NCc3c(C)nn(C)c3N3CCOCC3)CCC2)no1` the value was 4.98%. The result for `CC(C)CNC(=O)c1ccc(NC(=O)NC2CC2)cc1Cl` reads 2.56%; that for `OC1(CNCCSc2ccccn2)CNCCOC1` (stereo unspecified), -9.41%; that for `NC(=O)C1CCN(C(=O)NCc2ccc3c(c2)OCCO3)CC1`, -8.14%. `Cc1cc2n(n1)CC(CNCc1ccnc(-n3ccnc3C)c1)CN2` (stereo unspecified): the cytotoxicity at 10 µM was -4.95%. For `COc1ccccc1OCc1nc2cc3c(cc2c(=O)o1)OCCCO3` the value was 1.37%; for `Cc1cc(C)cc(NC(=O)Nc2c(O)c3ccccc3oc2=O)c1`, 9.24%; for `Cc1occc(=O)c1OCC(=O)N1CCc2ccccc2C1`, -0.765%.

Take `O=C(NCCCn1cccn1)C1(c2ccccc2)CCOCC1`: the cytotoxicity at 10 µM was determined as 5.78%. The result for `CCc1nc(CN2CCCC(NCc3cnc(C)s3)C2)no1` (stereo unspecified) reads -9.26%. For `Cc1nccn1C1CCCN(C(=O)c2cnc[nH]2)C1` (stereo unspecified) the value was -5.43%; for `CC(C)CN1C[C@@H]2CN(C(=O)c3cccn3C)C[C@@H]2C1=O`, -111%; for `CN(C)c1nc2c(c(N3CCC(O)CC3)n1)CN(CC1CCOC1)CC2` (stereo unspecified), -0.473%. For `CC(C)N(C)Cc1cc(=O)n2c(n1)CN(C(=O)c1cnccn1)CCC2`, the cytotoxicity at 10 µM was -3.02%. For the compound `CCOC(=O)N1CCN(CC(=O)Nc2nnc(C)s2)CC1`, the cytotoxicity at 10 µM was 1.31%. Consider `Cc1ccc(-c2ccc(C3CNCCO3)nc2)cc1` (stereo unspecified), for which the cytotoxicity at 10 µM is -5.3%. For `O=C(O)c1cc2c(nc1O)CC(c1cccs1)CC2=O` (stereo unspecified) the value was 8.32%. Consider `COc1ccc(CN(Cc2ccccn2)Cc2cncn2C)cc1`, for which the cytotoxicity at 10 µM turned out to be 9.65%. The result for `O=C(O)Cc1cnc(-c2c(Cl)cccc2Cl)s1` reads 2.84%; that for `Cc1cc(C)c(C(=O)NC2CCCc3nc(N(C)C)ncc32)cc1C` (stereo unspecified), -1.25%. The result for `CC(C)(C)c1cc(NC(=O)CN2CCn3c(nnc3C3CC3)C2)on1` reads -4.1%; that for `COc1cccc(F)c1CN1CCC(c2nccc(C)n2)C1` (stereo unspecified), 5.29%; that for `O=C1NCC2(CCCN(C(=O)Nc3cccc(-c4cscn4)c3)CC2)O1` (stereo unspecified), -4.54%. Take `CC(=O)Nc1cc(C2CC2)nn1-c1nc(C)c(C)c(=O)[nH]1`: the cytotoxicity at 10 µM is -1.39%.

Regarding `c1ccc(CN2CC[C@H]3CO[C@H](CNc4ncccn4)[C@H]3C2)nc1`, the cytotoxicity at 10 µM was -9.63%.

For the compound `Cc1cc(N2CCN(Cc3nccn3C)CC2)cc(C)n1`, the cytotoxicity at 10 µM worked out at 15.7%. For `c1cc(CO[C@@H]2CC[C@H]3[C@H]2OCCN3CC2CCOCC2)ccn1` the value was 26.9%. On to `Cc1cc(NC(=O)Cn2ccccc2=O)n(C)n1`, for which the cytotoxicity at 10 µM is -7.32%. Take `CN1CCC/C1=N\S(=O)(=O)c1ccc(NC(=O)c2ccco2)cc1`: the cytotoxicity at 10 µM is 4.56%. As to `COCCc1ncc(CN2C[C@@H](C(=O)O)[C@H](C(C)C)C2)cn1`, the cytotoxicity at 10 µM was -5.35%. Turning to `CC(C)Nc1ncnc2c1CCN(C(=O)Cc1ccccn1)CC2`, the cytotoxicity at 10 µM came to 3.3%.

Take `Cc1cc(C)cc(N2CC(c3nnc(N)s3)CC2=O)c1` (stereo unspecified): the cytotoxicity at 10 µM was found to be 4.29%. The result for `Cc1cc(N2CCC(C(=O)N(C)C)CC2)nc(-c2ccncc2)n1` reads -17.1%; that for `Cc1nnc2ccc(N3CCC(C(=O)Nc4nccs4)CC3)nn12`, 3.89%; that for `Cn1cc(CN2C[C@H]3CCC[C@@H](CNc4nccn4C)[C@H]3C2)cn1`, 10.9%. On to `Cc1cc(N2CCN(c3nc4ccccc4cc3CO)CC2)nc(C)n1`, for which the cytotoxicity at 10 µM was found to be 7.86%.

Consider `Cc1ccc(C(NCC(=O)N2CCNC(=O)C2)c2ccccc2)cc1` (stereo unspecified), for which the cytotoxicity at 10 µM was 2.1%.

In the case of `CC(=O)N1CCN(Cc2ccc(C(F)(F)F)cc2F)CC(O)C1` (stereo unspecified), the cytotoxicity at 10 µM was -5.34%.

Take `CN1CC(c2ccccc2)CC12CCN(C(=O)c1c(Cl)cnn1C)CC2` (stereo unspecified): the cytotoxicity at 10 µM is -17%. For `COc1ccc(-n2cc(CNC(=O)c3ccccn3)nn2)cc1` the value was -4.05%.

For `CS(=O)(=O)c1ccc(CC(=O)N2CCN3CCNC(=O)C3C2)cc1` (stereo unspecified), the cytotoxicity at 10 µM was -3.34%. For the compound `CC(C)(C)c1cn2c(n1)C(CNCc1ccccn1)CCC2` (stereo unspecified), the cytotoxicity at 10 µM was -9.5%.

Regarding `CCOCC1CCN(C(=O)C(c2c(F)cccc2F)N(C)C)CC1` (stereo unspecified), the cytotoxicity at 10 µM was -3.12%. For `CN(C)C(=O)C1CCCN1c1ncnc2ccsc12` (stereo unspecified) the value was 4.04%. The result for `CC1CN(CCOc2ccccc2C#N)CCN1Cc1nccn1C` (stereo unspecified) reads -10.8%. Turning to `CCOc1ccc(Cl)c(C(=O)N2CCCN(CC(N)=O)CC2)n1`, the cytotoxicity at 10 µM was -1.26%. In the case of `Cn1cc(CN2CCC(F)(F)C3(CCN(c4ncccn4)C3)C2)cn1` (stereo unspecified), the cytotoxicity at 10 µM was -0.58%. For `COCCN1CCCC(O)(CN2CCN(c3ccncc3C)CC2)C1=O` (stereo unspecified) the value was -6.45%.

For the compound `Cc1ccc(CNC2CCCc3c2cnn3C)s1` (stereo unspecified), the cytotoxicity at 10 µM was -0.987%.

Consider `Fc1cccc(N2CCOC3(CCCN(c4nncs4)C3)C2)c1` (stereo unspecified), for which the cytotoxicity at 10 µM amounted to 4%. In the case of `CCn1nc(CC(C)C)cc1C(=O)NCCS(=O)(=O)N(C)C`, the cytotoxicity at 10 µM is 11.2%.

In the case of `COc1ccc(CN2CC[C@@H]3CN(S(C)(=O)=O)CCO[C@@H]3C2)cc1`, the cytotoxicity at 10 µM was -1.55%. For `CCn1ncc(S(=O)(=O)NC(C)c2cc(OC)ccc2OC)c1C` (stereo unspecified) the value was -4.48%; for `CC(C)CNC(=O)[C@H]1C[C@H]2CN(C(=O)Nc3ccc(F)cc3)C[C@@H]1O2`, 0.428%. For `CC1CN(C(=O)NCCCn2cncn2)CCO1` (stereo unspecified) the value was -6.82%; for `Cc1cc(C)c2ncn(CCC(C)O)c(=O)c2c1` (stereo unspecified), 2.1%; for `CCn1cnnc1CNC(=O)N(C)Cc1ccc2c(c1)OCCO2`, -1.96%. The result for `CC(O)c1cn(C2CCN(C(=O)C3(C)CCN(C)CC3)CC2)nn1` (stereo unspecified) reads -0.293%. Turning to `O=S(=O)(c1ccccc1)N1CCCC1c1cc[nH]n1` (stereo unspecified), the cytotoxicity at 10 µM was -6.58%.

Consider `CN1[C@@H](C(=O)NCC2CC2)C[C@@H]2CN(Cc3ccco3)C[C@@H]21`, for which the cytotoxicity at 10 µM turned out to be 4.68%. The result for `O=C1CC(c2ccc(C(=O)O)cc2)c2ncn(-c3ccccc3Cl)c2N1` (stereo unspecified) reads 2.03%. The result for `CCn1ccc(-c2cc(C(=O)O)n3ncc(Br)c3n2)n1` reads -4.81%. For `CN(C)c1cccc(C(=O)NCC(O)c2cccs2)c1` (stereo unspecified) the value was 16.6%.

With `Cn1cc(C(=O)Nc2ccc3c(c2)CN(C(=O)c2ccco2)CC3)nn1`, the cytotoxicity at 10 µM came to 0.0452%.
